Entries after “also recorded” stand apart in the source; their conditions may differ.
Assays:
[1] = system: T. b. brucei Lister 427 cells; conditions: earlier study, cited from earlier work
[2] = system: T. b. brucei Lister 427 cells; test: T. brucei cell viability analysis; type: cell-based, Trypanosoma brucei brucei; conditions: IC50 mammalian cells / IC50 T. brucei
How it was run: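 Index is mammalian-cell IC50 divided by T. brucei IC50. Parasite arm: bloodstream-form Lister 427 in HMI-9/10% FBS, 37°C, 7.5% CO2; 5,000 cells, compound with 0.1% DMSO, 48 h; MTS 3 h, A490. Mammalian arm: HEK293 or RAW264.7 in RPMI1640/10% FBS, 3000 cells seeded 24 h, compound 48 h; MTT 3 h, A570. Quadruplicates normalized, dose–response fitted.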

[3] = target: tubulin (Trypanosoma brucei rhodesiense, UniProt P04106+P04107); test: Tubulin polymerization in T. brucei cells; type: cell-based; conditions: 12 h treatment, different doses, western blot vs DMSO
Sequence of tubulin (P04107 whole entry): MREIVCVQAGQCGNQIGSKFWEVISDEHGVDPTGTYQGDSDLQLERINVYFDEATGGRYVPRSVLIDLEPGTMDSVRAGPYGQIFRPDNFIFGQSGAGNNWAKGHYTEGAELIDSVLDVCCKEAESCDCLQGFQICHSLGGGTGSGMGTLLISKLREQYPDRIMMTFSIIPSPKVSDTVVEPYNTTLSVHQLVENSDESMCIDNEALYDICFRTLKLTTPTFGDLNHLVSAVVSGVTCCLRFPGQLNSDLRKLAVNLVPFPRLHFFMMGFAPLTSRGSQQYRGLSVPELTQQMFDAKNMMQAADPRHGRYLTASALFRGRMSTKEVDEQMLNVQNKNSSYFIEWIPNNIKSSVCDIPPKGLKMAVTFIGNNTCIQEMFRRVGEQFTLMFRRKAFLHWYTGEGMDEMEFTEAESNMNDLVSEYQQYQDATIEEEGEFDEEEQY
Sequence of tubulin (P04106 whole entry): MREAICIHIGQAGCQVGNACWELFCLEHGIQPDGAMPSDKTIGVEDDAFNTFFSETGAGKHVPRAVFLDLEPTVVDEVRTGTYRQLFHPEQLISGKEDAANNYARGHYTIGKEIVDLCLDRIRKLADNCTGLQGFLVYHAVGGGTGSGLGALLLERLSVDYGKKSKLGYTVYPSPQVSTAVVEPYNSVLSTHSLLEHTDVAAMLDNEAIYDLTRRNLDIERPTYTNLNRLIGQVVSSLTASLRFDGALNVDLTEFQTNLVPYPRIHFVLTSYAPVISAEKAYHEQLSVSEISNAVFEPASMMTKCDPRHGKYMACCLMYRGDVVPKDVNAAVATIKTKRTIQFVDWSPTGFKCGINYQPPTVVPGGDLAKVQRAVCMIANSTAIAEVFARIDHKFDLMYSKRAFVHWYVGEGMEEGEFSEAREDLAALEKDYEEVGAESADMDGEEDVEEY
How it was run: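 Bloodstream-form T. b. brucei Lister 427 (HMI-9, 10% FBS, 37°C, 7.5% CO2) treated 12 h with varying doses in 0.5% DMSO; washed in TDB with protease inhibitors, lysed 5 min at 4°C in Pipes pH 6.8/EGTA/MgCl2/0.15% Triton X-100/glycerol; 15,000 g 30 min spin separated soluble (non-polymerized) supernatant from pellet, RIPA-boiled (polymerized). Equal cell-equivalent fractions blotted with anti-tubulin antibody.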

| SMILES | selectivity index ([1]; IC50 human cell growth / IC50 T. brucei cell growth) | IC50 to inhibit trypanosomal cell proliferation [1] | selectivity index (mammalian cell line not given) [2] | effect on tubulin polymerization in T. brucei cells [3] |
| --- | --- | --- | --- | --- |
| Cc1cc(NC(=O)c2cc(C(F)(F)F)cc(C(F)(F)F)c2)ccc1NS(=O)(=O)C(F)(F)F [Compound 15, N-(3-Methyl-4-Trifluoromethanesulfonylamino-Phenyl)-3,5-Bis-Trifluoromethyl-Benzamide] | around 7000 | 70 nM | – | – |
| CCS(=O)(=O)Nc1ccc(NC(=O)c2cc(C(F)(F)F)cc(C(F)(F)F)c2)cc1Cl [Compound 40, N-(3-Chloro-4-(Ethylsulfonamido)Phenyl)-3,5-Bis(Trifluoromethyl)Benzamide] | – | – | below 50 | – |
| N#Cc1ccc(C(=O)Nc2ccc(NS(=O)(=O)C(F)(F)F)c(F)c2)cc1 [Compound 57, 4-Cyano-N-(3-Fluoro-4-(Trifluoromethylsulfonamido)Phenyl)Benzamide] | – | – | – | decreased the amount of polymerized tubulin in a dose-dependent manner; also recorded: inhibit the tubulin polymerization in T. brucei cells |
| CCS(=O)(=O)Nc1ccc(NC(=O)c2ccc(Cl)c([N+](=O)[O-])c2)cc1Cl [Compound 39, 4-Chloro-N-(3-Chloro-4-(Ethylsulfonamido)-Phenyl)-3-Nitrobenzamide] | – | – | below 50 | – |
| Cc1cc(NC(=O)c2cc(C(F)(F)F)cc(C(F)(F)F)c2)ccc1NS(C)(=O)=O [Compound 5, N-(4-(Methylsulfonamido)-3-Methylphenyl)-3,5-Bis(Trifluoromethyl)Benzamide] | – | – | above 50 | profound effect on tubulin function; also recorded: decreased the amount of polymerized tubulin in a dose-dependent manner; also recorded: inhibit the tubulin polymerization in T. brucei cells |

— PMC6531046 (Bioorganic & medicinal chemistry, 2019)
